Test results reported in ChEMBL document CHEMBL2440013, “New quaternary ammonium camphor derivatives and their antiviral activity, genotoxic effects and cytotoxicity” (Bioorg Med Chem, 2013).
Where a name gives a salt, the structure may show the parent alone.

Tests used:
[1] = Selectivity index, ratio of CTD50 for MDCK cells to EC50 for Influenza A virus California/07/09(H1N1) pdm09 infected in MDCK cells; type: toxicity, cell-based; conditions: dog, read-out: Selectivity Index
Summary of the method: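 CTD50 came from MDCK cells given twofold dilutions (1000–4 µg/ml) in MEM for 48 h at 37 °C, 5% CO2. CTD50 was the concentration halving OD versus control. SI is CTD50 divided by EC50 from the haemagglutination-based antiviral assay.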

[2] = Cytotoxicity against MDCK cells after 48 hrs by MTT assay; type: cell-based, Canis lupus familiaris; conditions: dog, read-out: CTD50
Summary of the method: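 MDCK cells were grown in MEM at 37 °C, 5% CO2 to a confluent monolayer. They were then exposed for 48 h to twofold dilutions (1000–4 µg/ml in MEM), washed twice with saline, and given MTT ([…] in saline) for 1 h. Formazan was dissolved in DMSO and OD read at 535 nm. Triplicates were run. CTD50 is the concentration halving OD versus control wells.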

[3] = Antiviral activity against Influenza virus A/California/07/09 (H1N1)pdm09 infected in MDCK cells assessed as inhibition of viral replication incubated for 1 hr prior to viral infection measured after 48 hrs by hemagglutination reaction; type: functional, cell-based, Influenza A virus (A/California/07/2009(H1N1))
Summary of the method: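 MDCK monolayers in MEM were pre-incubated with compound for 1 h at 37 °C before infection, then held 48 h at 37 °C in 5% CO2. Virus yield was read by haemagglutination: equal volumes of supernatant and 1% chicken erythrocytes, 60 min at room temperature. Triplicates were run. EC50 was the concentration that halved virus production (0.3 log10 EID50 titre drop).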

[4] = tested on: Escherichia coli; assay: Induction of mutagenicity in Escherichia coli BL21(DE3) expressing pRAC-gfp assessed as modulation of reporter protein GFP synthesis at 150 uM incubated for 1.5 hrs followed by plasmid maturation measured after 1.5 hrs by fluorophotometry relative to control; type: toxicity
[5] = Toxicity in Escherichia coli BL21(DE3) expressing pET36b-gfp assessed as inhibition of IPTG-induced reporter protein GFP synthesis at 150 uM after 1.5 hrs by fluorophotometry relative to control; conditions: Escherichia coli BL21(DE3) cells expressing pET36b-gfp, read-out: Activity
Summary of the method: (§1)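 E. coli BL21(DE3) carrying the IPTG-inducible gfp plasmid was grown in LB at 37 °C with shaking to D600 0.4–0.5, then treated with compound for 1.5 h. OD600 and GFP emission 500–600 nm (excitation 491 nm) were read. Control cells were untreated, with 1 mM IPTG (final) added after 1.5 h. Fluorescence decreases of 20% and 50% versus control were counted as toxic and extremely toxic.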

[6] = tested on: Escherichia coli; assay: Induction of mutagenicity in Escherichia coli BL21(DE3) expressing pRAC-gfp assessed as induction of reporter protein GFP synthesis at 10 ug/ml incubated for 1.5 hrs followed by plasmid maturation measured after 1.5 hrs by fluorophotometry; type: toxicity
Summary of the method: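 BL21(DE3) carried pRAC-gfp, with GFP under the Proteus mirabilis recA regulatory region. Cells were grown in LB at 37 °C with shaking to OD600 0.4–0.5, given compound, grown 1.5 h, then held 1.5 h at 4–6 °C for chromophore maturation. OD600 and GFP emission (500–600 nm, excitation 491 nm) were measured. Controls were water (negative) and nalidixic acid […] (positive). Result is % change in GFP versus control.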

[7] = Toxicity in Escherichia coli BL21(DE3) expressing pET36b-gfp assessed as inhibition of IPTG-induced reporter protein GFP synthesis at 2 uM after 1.5 hrs by fluorophotometry relative to control; conditions: Escherichia coli BL21(DE3) cells expressing pET36b-gfp, read-out: Activity; summary of the method: as §1
[8] = tested on: Escherichia coli; assay: Induction of mutagenicity in Escherichia coli BL21(DE3) expressing pRAC-gfp assessed as modulation of reporter protein GFP synthesis at 2 uM incubated for 1.5 hrs followed by plasmid maturation measured after 1.5 hrs by fluorophotometry; type: toxicity
[9] = tested on: U-937; assay: Cytotoxicity against human U937 cells after 72 hrs by MTT assay; type: functional
Summary of the method: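 Cells were grown in RPMI-1640 with 10% embryonic calf serum, 2 mmol/L L-glutamine, gentamicin and lincomycin. Compounds in DMSO were added, then 72 h at 37 °C, 5% CO2. Three wells per concentration, with untreated cells as control. 1% MTT for 4 h, DMSO for 15 min, OD 570 nm. CTD50 is the concentration killing 50% of cells.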

CCN(CC)CC/N=C1\C[C@H]2CC[C@]1(C)C2(C)C
selectivity ratio [1]: 81
CC50 at 48 h [2]: 0.807 mM
EC50 ([3]; Influenza A virus, pdm09, MDCK): 10 µM

CC[N+](CC)(CCCCCCCC[N+](CC)(CC)CC/N=C1\C[C@H]2CC[C@]1(C)C2(C)C)CC/N=C1\C[C@H]2CC[C@]1(C)C2(C)C
selectivity ratio [1]: 42
CC50 at 48 h [2]: 0.552 mM
Activity [4]: 57%
EC50 ([3]; Influenza A virus, pdm09, MDCK): 13.2 µM
inhibition at 1.5 h, 150 µM [5]: 67%

NC12CC3CC(CC(C3)C1)C2 [AMANTADINE]
selectivity ratio [1]: 4
CC50 at 48 h [2]: 0.284 mM
EC50 ([3]; mdck): 64.2 µM

CC(N)C12CC3CC(CC(C3)C1)C2 (stereo unspecified) [RIMANTADINE HYDROCHLORIDE]
selectivity ratio [1]: 5
CC50 at 48 h [2]: 0.335 mM
EC50 ([3]; Influenza A virus, pdm09, MDCK): 67 µM

CC[N+](CC)(CCCCCCCCCCCC[N+](CC)(CC)CC/N=C1\C[C@H]2CC[C@]1(C)C2(C)C)CC/N=C1\C[C@H]2CC[C@]1(C)C2(C)C
selectivity ratio [1]: 2
CC50 at 48 h [2]: 0.128 mM
Activity [4]: 74%
EC50 ([3]; Influenza A virus, pdm09, MDCK): 59.9 µM
inhibition at 1.5 h, 150 µM [5]: 89%

CC(N)C1C[C@@H]2CC[C@H]1C2 (stereo partly specified) [DEITIFORIN]
CC50 at 48 h [2]: 1.27 mM

CCn1cc(C(=O)O)c(=O)c2ccc(C)nc21 [NALIDIXIC ACID]
Activity [6]: 500%

CC[N+](CC)(CCCCCCCCC[N+](CC)(CC)CC/N=C1\C[C@H]2CC[C@]1(C)C2(C)C)CC/N=C1\C[C@H]2CC[C@]1(C)C2(C)C
selectivity ratio [1]: 82
CC50 at 48 h [2]: 0.578 mM
Activity [4]: 51%
EC50 ([3]; Influenza A virus, pdm09, MDCK): 6.9 µM
inhibition at 1.5 h, 150 µM [5]: 65%

CC[N+](C)(CC)CC/N=C1\C[C@H]2CC[C@]1(C)C2(C)C
CC50 at 48 h [2]: 1.89 mM
EC50 ([3]; Influenza A virus, pdm09, MDCK): 40.4 µM

CC12CCC(CC1=O)C2(C)C (single isomer, unassigned; (+)) [CAMPHOR]
selectivity ratio [1]: 2
inhibition at 1.5 h, 2 µM [7]: 6%
Activity [8]: 5%
CC50 at 48 h [2]: 3.29 mM
EC50 ([3]; mdck): 1640 µM

CC[N+](CC)(CC)CC/N=C1\C[C@H]2CC[C@]1(C)C2(C)C
selectivity ratio [1]: 13
CC50 at 48 h [2]: 1.78 mM
EC50 ([3]; Influenza A virus, pdm09, MDCK): 140 µM

CC[N+](CC)(CCCCCCCCCC[N+](CC)(CC)CC/N=C1\C[C@H]2CC[C@]1(C)C2(C)C)CC/N=C1\C[C@H]2CC[C@]1(C)C2(C)C
selectivity ratio [1]: 5
CC50 at 48 h [2]: 0.285 mM
Activity [4]: 70%
EC50 ([3]; Influenza A virus, pdm09, MDCK): 55.3 µM
inhibition at 1.5 h, 150 µM [5]: 78%

CC[N+](CC)(CCCCCC[N+](CC)(CC)CC/N=C1\C[C@H]2CC[C@]1(C)C2(C)C)CC/N=C1\C[C@H]2CC[C@]1(C)C2(C)C.[Br-].[Br-]
selectivity ratio [1]: 21
CC50 at 48 h [2]: 1.71 mM
EC50 ([3]; Influenza A virus, pdm09, MDCK): 81.2 µM
CTD50 [9]: 82.1 µM

CC[N+](CC)(CCCCC[N+](CC)(CC)CC/N=C1\C[C@H]2CC[C@]1(C)C2(C)C)CC/N=C1\C[C@H]2CC[C@]1(C)C2(C)C
selectivity ratio [1]: 87
CC50 at 48 h [2]: 1.28 mM
EC50 ([3]; Influenza A virus, pdm09, MDCK): 14.7 µM

CC[N+](CC)(CC/N=C1\C[C@H]2CC[C@]1(C)C2(C)C)Cc1ccc(C[N+](CC)(CC)CC/N=C2\C[C@H]3CC[C@]2(C)C3(C)C)cc1
selectivity ratio [1]: 33
CC50 at 48 h [2]: 1.45 mM
EC50 ([3]; Influenza A virus, pdm09, MDCK): 43.4 µM
